Reference: the M2OR odorant receptor database

Tests used:
Conditions in all cases: stereoisomer not certain
OR51D1 (Homo sapiens) = target: T1, OR51D1 (Homo sapiens) (UniProt Q8NGF3)
T1 sequence (whole entry): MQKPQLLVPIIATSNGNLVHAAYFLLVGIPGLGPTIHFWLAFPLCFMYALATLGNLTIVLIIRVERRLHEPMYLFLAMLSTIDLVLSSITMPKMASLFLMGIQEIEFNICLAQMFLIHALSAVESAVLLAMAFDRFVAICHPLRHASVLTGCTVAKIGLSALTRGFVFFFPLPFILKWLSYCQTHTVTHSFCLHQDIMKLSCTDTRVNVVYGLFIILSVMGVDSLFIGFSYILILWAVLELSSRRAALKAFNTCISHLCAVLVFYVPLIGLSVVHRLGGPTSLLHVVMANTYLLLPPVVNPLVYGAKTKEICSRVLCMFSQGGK
In short: (§1)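 Assay methods differ from source to source, frequently being transient luciferase assays in mammalian cell lines. For each receptor–molecule pair, the label responsive (active) applies when the original authors judged the measured signal statistically different from baseline, and non-responsive (inactive) applies otherwise.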

OR51E1 (Homo sapiens) = target: T2, OR51E1 (Homo sapiens) (UniProt Q8TCB6)
T2 sequence (whole entry): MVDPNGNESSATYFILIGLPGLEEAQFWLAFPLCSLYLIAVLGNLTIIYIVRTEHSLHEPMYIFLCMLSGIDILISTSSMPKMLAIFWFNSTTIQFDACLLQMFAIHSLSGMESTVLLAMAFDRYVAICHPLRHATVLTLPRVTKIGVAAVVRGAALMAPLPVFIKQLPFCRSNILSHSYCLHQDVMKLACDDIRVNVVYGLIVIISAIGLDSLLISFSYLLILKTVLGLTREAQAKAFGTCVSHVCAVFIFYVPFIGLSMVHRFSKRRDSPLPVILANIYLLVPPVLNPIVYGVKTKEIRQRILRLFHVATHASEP
In short: as §1

OR51E2 (Homo sapiens) = target: T3, OR51E2 (Homo sapiens) (UniProt Q9H255)
T3 sequence (whole entry): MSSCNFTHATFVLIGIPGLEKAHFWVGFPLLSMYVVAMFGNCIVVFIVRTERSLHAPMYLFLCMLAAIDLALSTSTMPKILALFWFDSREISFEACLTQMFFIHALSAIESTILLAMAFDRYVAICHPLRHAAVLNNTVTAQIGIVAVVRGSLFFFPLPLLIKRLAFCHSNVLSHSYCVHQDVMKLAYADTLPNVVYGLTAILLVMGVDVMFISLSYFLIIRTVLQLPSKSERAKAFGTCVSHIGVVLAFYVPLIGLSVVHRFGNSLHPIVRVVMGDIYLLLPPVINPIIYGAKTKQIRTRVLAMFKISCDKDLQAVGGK
In short: as §1

OR51F1 (Homo sapiens) = target: T4, OR51F1 (Homo sapiens) (UniProt A6NGY5)
T4 sequence (whole entry): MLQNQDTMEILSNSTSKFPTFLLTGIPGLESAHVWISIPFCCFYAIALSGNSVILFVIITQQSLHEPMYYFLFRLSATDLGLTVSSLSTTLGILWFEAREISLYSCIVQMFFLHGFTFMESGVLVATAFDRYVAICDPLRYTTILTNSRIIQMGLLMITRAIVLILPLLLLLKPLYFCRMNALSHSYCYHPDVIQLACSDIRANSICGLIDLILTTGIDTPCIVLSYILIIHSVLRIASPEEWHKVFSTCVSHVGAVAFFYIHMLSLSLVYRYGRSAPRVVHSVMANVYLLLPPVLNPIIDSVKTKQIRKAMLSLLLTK
In short: as §1

OR51F2 (Homo sapiens) = target: T5, OR51F2 (Homo sapiens) (UniProt Q8NH61)
T5 sequence (whole entry): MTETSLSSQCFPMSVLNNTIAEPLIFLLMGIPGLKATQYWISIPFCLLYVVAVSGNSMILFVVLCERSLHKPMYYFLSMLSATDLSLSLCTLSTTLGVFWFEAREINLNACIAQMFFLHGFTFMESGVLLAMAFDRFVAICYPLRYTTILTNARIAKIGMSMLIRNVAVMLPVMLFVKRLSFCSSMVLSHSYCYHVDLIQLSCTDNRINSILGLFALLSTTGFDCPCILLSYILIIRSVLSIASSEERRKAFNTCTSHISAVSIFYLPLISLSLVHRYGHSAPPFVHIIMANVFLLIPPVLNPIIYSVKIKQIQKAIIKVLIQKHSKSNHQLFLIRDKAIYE
In short: as §1

OR51G1 (Homo sapiens) = target: T6, OR51G1 (Homo sapiens) (UniProt Q8NGK1)
T6 sequence (whole entry): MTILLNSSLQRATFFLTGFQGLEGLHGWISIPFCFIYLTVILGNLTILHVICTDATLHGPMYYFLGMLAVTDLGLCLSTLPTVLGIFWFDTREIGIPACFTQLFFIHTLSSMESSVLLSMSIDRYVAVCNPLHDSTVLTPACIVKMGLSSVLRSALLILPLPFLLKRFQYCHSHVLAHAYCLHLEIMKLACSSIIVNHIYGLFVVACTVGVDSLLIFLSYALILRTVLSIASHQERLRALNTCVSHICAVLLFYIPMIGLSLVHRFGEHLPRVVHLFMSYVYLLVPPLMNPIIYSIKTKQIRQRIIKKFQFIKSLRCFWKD
In short: as §1

OR51G2 (Homo sapiens) = target: T7, OR51G2 (Homo sapiens) (UniProt Q8NGK0)
T7 sequence (whole entry): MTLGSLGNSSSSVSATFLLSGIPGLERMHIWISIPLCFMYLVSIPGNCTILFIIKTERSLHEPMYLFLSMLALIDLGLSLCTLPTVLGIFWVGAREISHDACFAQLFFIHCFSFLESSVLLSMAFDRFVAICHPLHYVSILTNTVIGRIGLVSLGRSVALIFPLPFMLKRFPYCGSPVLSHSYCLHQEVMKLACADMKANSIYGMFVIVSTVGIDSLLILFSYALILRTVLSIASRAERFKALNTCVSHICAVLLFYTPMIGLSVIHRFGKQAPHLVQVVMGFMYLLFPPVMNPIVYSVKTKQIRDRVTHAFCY
In short: as §1

OR51I1 (Homo sapiens) = target: T8, OR51I1 (Homo sapiens) (UniProt Q9H343)
T8 sequence (whole entry): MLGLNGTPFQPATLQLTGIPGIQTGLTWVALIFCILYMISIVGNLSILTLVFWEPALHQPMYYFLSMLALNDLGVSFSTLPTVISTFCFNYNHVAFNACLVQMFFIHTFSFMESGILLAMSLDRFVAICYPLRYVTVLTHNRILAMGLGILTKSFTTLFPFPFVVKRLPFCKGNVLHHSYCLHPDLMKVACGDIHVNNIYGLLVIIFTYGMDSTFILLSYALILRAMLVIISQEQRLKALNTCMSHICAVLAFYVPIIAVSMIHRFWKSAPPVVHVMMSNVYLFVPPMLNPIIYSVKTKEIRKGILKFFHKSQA
In short: as §1

OR51I2 (Homo sapiens) = target: T9, OR51I2 (Homo sapiens) (UniProt Q9H344)
T9 sequence (whole entry): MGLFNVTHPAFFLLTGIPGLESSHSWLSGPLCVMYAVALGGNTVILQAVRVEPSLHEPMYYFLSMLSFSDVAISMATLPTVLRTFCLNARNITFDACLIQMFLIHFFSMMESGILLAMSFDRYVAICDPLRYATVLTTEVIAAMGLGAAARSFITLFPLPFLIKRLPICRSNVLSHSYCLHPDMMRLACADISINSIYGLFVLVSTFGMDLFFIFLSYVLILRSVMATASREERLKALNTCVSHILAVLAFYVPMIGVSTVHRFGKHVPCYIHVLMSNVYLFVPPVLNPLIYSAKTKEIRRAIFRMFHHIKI
In short: as §1

Measured: odorant receptor agonist call

CCCCCC(=O)C(C)C(C)=O (centres undefined)
inactive: OR51D1 (Homo sapiens) | OR51E1 (Homo sapiens) | OR51E2 (Homo sapiens) | OR51F1 (Homo sapiens) | OR51F2 (Homo sapiens) | OR51G1 (Homo sapiens) | OR51G2 (Homo sapiens) | OR51I1 (Homo sapiens) | OR51I2 (Homo sapiens)
